{"source": "ChEMBL document CHEMBL1649147", "about": "“Antistaphylococcal activity of dihydrophthalazine antifolates, a family of novel antibacterial drugs” (2009)", "key": {"Staphylococcus aureus [1]": {"system": "Staphylococcus aureus", "test": "Antibacterial activity against methicillin-susceptible Staphylococcus aureus ATCC 29213 after 50 passages by agar dilution method", "format": "functional", "details": "ATCC29213", "procedure,_shortened": "(§1)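 Daily serial passage for up to 50 days at 35°C for 24 h in 1 ml MHB. […] Each transfer used 10 µl from the tube nearest the MIC (1–2 dilutions below) with the same turbidity as the drug-free control. […] MICs were measured by agar dilution, with changes given as log2 steps.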"}, "[2]": {"system": "Staphylococcus epidermidis", "test": "Antibacterial activity against methicillin-susceptible coagulase-negative Staphylococcus epidermidis 057 after 50 passages by agar dilution method", "format": "functional", "procedure,_shortened": "(§2)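 Daily serial passage for up to 50 days at 35°C for 24 h in 1 ml MHB. Each transfer used 10 µl from the tube nearest the MIC (1–2 dilutions below) with the same turbidity as the drug-free control. MICs were measured by agar dilution, with changes given as log2 steps.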"}, "[3]": {"system": "Staphylococcus epidermidis", "test": "Antibacterial activity against methicillin-resistant, Linezolid non-susceptible coagulase-negative Staphylococcus epidermidis 345 by agar dilution method", "format": "functional"}, "Staphylococcus aureus [4]": {"system": "Staphylococcus aureus", "test": "Antibacterial activity against Tmp-resistant Staphylococcus aureus by agar dilution method", "format": "functional", "procedure,_shortened": "(§3)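 MICs by agar dilution on Mueller-Hinton agar following CLSI guidelines. S. aureus ATCC 29213 and E. faecalis ATCC 29212 were run as quality controls with each set, and test-strain MICs were kept only if control MICs fell within acceptable ranges.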"}, "Staphylococcus aureus [5]": {"system": "Staphylococcus aureus", "test": "Antibacterial activity against methicillin-susceptible Staphylococcus aureus 505 by broth macrodilution method", "format": "functional"}, "Staphylococcus aureus [6]": {"system": "Staphylococcus aureus", "test": "Antibacterial activity against methicillin-susceptible Staphylococcus aureus by agar dilution method", "format": "functional", "procedure,_shortened": "(§4)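 Agar dilution on Mueller-Hinton agar per CLSI guidelines. S. aureus ATCC 29213 and E. faecalis ATCC 29212 were run with each set, and test MICs were accepted only when the control strains fell within acceptable ranges.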"}, "[7]": {"system": "coagulase-negative staphylococci", "test": "Antibacterial activity against methicillin-resistant coagulase-negative staphylococci by agar dilution method"}, "[8]": {"system": "Staphylococcus epidermidis", "test": "Antibacterial activity against methicillin-resistant, Linezolid non-susceptible coagulase-negative Staphylococcus epidermidis 345 after 50 passages by agar dilution method", "format": "functional", "procedure,_shortened": "as §2"}, "Staphylococcus aureus [9]": {"system": "Staphylococcus aureus", "test": "Antibacterial activity against methicillin-resistant and vancomycin-resistant Staphylococcus aureus VRS1 by agar dilution method", "format": "functional", "procedure,_shortened": "as §4"}, "[10]": {"system": "coagulase-negative staphylococci", "test": "Antibacterial activity against Tmp-resistant coagulase-negative staphylococci by agar dilution method"}, "[11]": {"system": "Staphylococcus epidermidis", "test": "Antibacterial activity against methicillin-resistant coagulase-negative Staphylococcus epidermidis 345 by broth macrodilution method", "format": "functional"}, "[12]": {"system": "Staphylococcus epidermidis", "test": "Antibacterial activity against methicillin-resistant, vancomycin-intermediate coagulase-negative Staphylococcus epidermidis 225 by agar dilution method", "format": "functional", "procedure,_shortened": "as §4"}, "[13]": {"system": "Staphylococcus epidermidis", "test": "Antibacterial activity against methicillin-resistant coagulase-negative Staphylococcus epidermidis 225 by broth macrodilution method", "format": "functional"}, "Staphylococcus aureus [14]": {"system": "Staphylococcus aureus", "test": "Antibacterial activity against vancomycin-resistant Staphylococcus aureus VRS1 by broth macrodilution method", "format": "functional", "procedure,_shortened": "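Michigan VRSA strain, one of 12 staphylococci later used in time-kill studies. MIC was determined by broth macrodilution and reported in μg/ml.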"}, "Staphylococcus aureus [15]": {"system": "Staphylococcus aureus", "test": "Antibacterial activity against methicillin-resistant Staphylococcus aureus ATCC 43300 after 50 passages by agar dilution method", "format": "functional", "details": "ATCC43300", "procedure,_shortened": "(§5)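 Serial passage under drug. Inoculum was ~1 × 10^6 CFU/ml from overnight MHA growth, in 1 ml MHB at 35°C for 24 h. Drug ranged from 4 log2 steps above to 3 log2 steps below the MIC. […] MIC change is given as log2 steps.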"}, "[16]": {"system": "Staphylococcus epidermidis", "test": "Antibacterial activity against methicillin-resistant, vancomycin-intermediate coagulase-negative Staphylococcus epidermidis 225 after 50 passages by agar dilution method", "format": "functional", "procedure,_shortened": "as §1"}, "[17]": {"system": "coagulase-negative staphylococci", "test": "Antibacterial activity against methicillin-susceptible coagulase-negative staphylococci by agar dilution method"}, "Staphylococcus aureus [18]": {"system": "Staphylococcus aureus", "test": "Antibacterial activity against methicillin-susceptible, vancomycin-intermediate Staphylococcus aureus 505 by broth macrodilution method", "format": "functional"}, "Staphylococcus aureus [19]": {"system": "Staphylococcus aureus", "test": "Antibacterial activity against methicillin-resistant Staphylococcus aureus 145 by broth macrodilution method", "format": "functional"}, "[20]": {"system": "Staphylococcus epidermidis", "test": "Antibacterial activity against methicillin-resistant coagulase-negative Staphylococcus epidermidis 197 by broth macrodilution method", "format": "functional"}, "Staphylococcus aureus [21]": {"system": "Staphylococcus aureus", "test": "Antibacterial activity against Tmp-susceptible coagulase-negative Staphylococcus aureus by agar dilution method", "format": "functional", "procedure,_shortened": "as §3"}, "[22]": {"system": "Staphylococcus epidermidis", "test": "Antibacterial activity against methicillin-susceptible coagulase-negative Staphylococcus epidermidis 051 by broth macrodilution method", "format": "functional"}, "Staphylococcus aureus [23]": {"system": "Staphylococcus aureus", "test": "Antibacterial activity against methicillin-resistant Staphylococcus aureus ATCC 43300 by broth macrodilution method", "format": "functional", "details": "ATCC43300"}, "[24]": {"system": "Staphylococcus epidermidis", "test": "Antibacterial activity against methicillin-resistant coagulase-negative Staphylococcus epidermidis 197 after 50 passages by agar dilution method", "format": "functional", "procedure,_shortened": "as §2"}, "Staphylococcus aureus [25]": {"system": "Staphylococcus aureus", "test": "Antibacterial activity against methicillin-resistant and vancomycin-resistant Staphylococcus aureus VRS1 after 50 passages by agar dilution method", "format": "functional", "procedure,_shortened": "as §1"}, "Staphylococcus aureus [26]": {"system": "Staphylococcus aureus", "test": "Antibacterial activity against Tmp-susceptible Staphylococcus aureus by agar dilution method", "format": "functional", "procedure,_shortened": "as §3"}, "[27]": {"system": "Staphylococcus epidermidis", "test": "Antibacterial activity against methicillin-susceptible coagulase-negative Staphylococcus epidermidis 057 by broth macrodilution method", "format": "functional"}, "Staphylococcus aureus [28]": {"system": "Staphylococcus aureus", "test": "Antibacterial activity against methicillin-susceptible, vancomycin-intermediate Staphylococcus aureus 505 after 50 passages by agar dilution method", "format": "functional", "procedure,_shortened": "as §1"}, "Staphylococcus aureus [29]": {"system": "Staphylococcus aureus", "test": "Antibacterial activity against methicillin-resistant Staphylococcus aureus 145 after 50 passages by agar dilution method", "format": "functional", "procedure,_shortened": "as §5"}, "[30]": {"system": "Staphylococcus epidermidis", "test": "Antibacterial activity against methicillin-resistant coagulase-negative Staphylococcus epidermidis 074 by broth macrodilution method", "format": "functional"}, "Staphylococcus aureus [31]": {"system": "Staphylococcus aureus", "test": "Antibacterial activity against methicillin-resistant Staphylococcus aureus 507 by broth macrodilution method", "format": "functional"}, "[32]": {"system": "Staphylococcus epidermidis", "test": "Antibacterial activity against methicillin-susceptible coagulase-negative Staphylococcus epidermidis 051 after 50 passages by agar dilution method", "format": "functional", "procedure,_shortened": "as §2"}, "Staphylococcus aureus [33]": {"system": "Staphylococcus aureus", "test": "Antibacterial activity against methicillin-susceptible Staphylococcus aureus ATCC 29213 by broth macrodilution method", "format": "functional", "details": "ATCC29213"}, "Staphylococcus aureus [34]": {"system": "Staphylococcus aureus", "test": "Antibacterial activity against methicillin-resistant Staphylococcus aureus by agar dilution method", "format": "functional", "procedure,_shortened": "as §4"}, "[35]": {"system": "coagulase-negative staphylococci", "test": "Antibacterial activity against Tmp-susceptible coagulase-negative staphylococci by agar dilution method"}}, "data": [{"smiles": "CN(C)c1ccc(O)c2c1C[C@H]1C[C@H]3[C@H](N(C)C)C(O)=C(C(N)=O)C(=O)[C@@]3(O)C(O)=C1C2=O", "note": "[MINOCYCLINE]", "values": [{"measurement": "MIC", "setting": "Staphylococcus aureus [1]", "value": 2, "unit": "µg/mL"}, {"measurement": "MIC", "setting": "[2]", "value": 2, "unit": "µg/mL"}, {"measurement": "MIC", "setting": "[3]", "value": 0.5, "unit": "µg/mL"}, {"measurement": "MIC50", "setting": "Staphylococcus aureus [4]", "value": 0.25, "unit": "µg/mL"}, {"measurement": "MIC90", "setting": "Staphylococcus aureus [4]", "value": 8, "unit": "µg/mL"}, {"measurement": "MIC", "setting": "Staphylococcus aureus [5]", "value": 0.125, "unit": "µg/mL"}, {"measurement": "MIC50", "setting": "Staphylococcus aureus [6]", "value": 0.125, "unit": "µg/mL"}, {"measurement": "MIC90", "setting": "Staphylococcus aureus [6]", "value": 0.25, "unit": "µg/mL"}, {"measurement": "MIC50", "setting": "[7]", "value": 0.25, "unit": "µg/mL"}, {"measurement": "MIC90", "setting": "[7]", "value": 1, "unit": "µg/mL"}, {"measurement": "MIC", "setting": "[8]", "value": 1, "unit": "µg/mL"}, {"measurement": "MIC", "setting": "Staphylococcus aureus [9]", "value": 0.5, "unit": "µg/mL"}, {"measurement": "MIC50", "setting": "[10]", "value": 0.5, "unit": "µg/mL"}, {"measurement": "MIC90", "setting": "[10]", "value": 0.5, "unit": "µg/mL"}, {"measurement": "MIC", "setting": "[11]", "value": 0.25, "unit": "µg/mL"}, {"measurement": "MIC", "setting": "[12]", "value": 0.125, "unit": "µg/mL"}, {"measurement": "MIC", "setting": "[13]", "value": 0.125, "unit": "µg/mL"}, {"measurement": "MIC", "setting": "Staphylococcus aureus [14]", "value": 1, "unit": "µg/mL"}, {"measurement": "MIC", "setting": "Staphylococcus aureus [15]", "value": 1, "unit": "µg/mL"}, {"measurement": "MIC", "setting": "[16]", "value": 1, "unit": "µg/mL"}, {"measurement": "MIC", "setting": "[17]", "value": 0.125, "unit": "µg/mL"}, {"measurement": "MIC90", "setting": "[17]", "value": 0.5, "unit": "µg/mL"}, {"measurement": "MIC", "setting": "Staphylococcus aureus [18]", "value": 0.125, "unit": "µg/mL"}, {"measurement": "MIC", "setting": "Staphylococcus aureus [19]", "value": 4, "unit": "µg/mL"}, {"measurement": "MIC", "setting": "[20]", "value": 0.125, "unit": "µg/mL"}, {"measurement": "MIC", "setting": "Staphylococcus aureus [21]", "value": 0.06, "unit": "µg/mL"}, {"measurement": "MIC", "setting": "[22]", "value": 0.125, "unit": "µg/mL"}, {"measurement": "MIC", "setting": "Staphylococcus aureus [23]", "value": 0.125, "unit": "µg/mL"}, {"measurement": "MIC", "setting": "[24]", "value": 2, "unit": "µg/mL"}, {"measurement": "MIC", "setting": "Staphylococcus aureus [25]", "value": 2, "unit": "µg/mL"}, {"measurement": "MIC50", "setting": "Staphylococcus aureus [26]", "value": 0.125, "unit": "µg/mL"}, {"measurement": "MIC90", "setting": "Staphylococcus aureus [26]", "value": 0.25, "unit": "µg/mL"}, {"measurement": "MIC", "setting": "[27]", "value": 0.5, "unit": "µg/mL"}, {"measurement": "MIC", "setting": "Staphylococcus aureus [28]", "value": 1, "unit": "µg/mL"}, {"measurement": "MIC", "setting": "Staphylococcus aureus [29]", "value": 8, "unit": "µg/mL"}, {"measurement": "MIC", "setting": "[30]", "value": 0.25, "unit": "µg/mL"}, {"measurement": "MIC", "setting": "Staphylococcus aureus [31]", "value": 2, "unit": "µg/mL"}, {"measurement": "MIC", "setting": "[32]", "value": 4, "unit": "µg/mL"}, {"measurement": "MIC", "setting": "Staphylococcus aureus [33]", "value": 0.125, "unit": "µg/mL"}, {"measurement": "MIC50", "setting": "Staphylococcus aureus [34]", "value": 0.125, "unit": "µg/mL"}, {"measurement": "MIC90", "setting": "Staphylococcus aureus [34]", "value": 2, "unit": "µg/mL"}, {"measurement": "MIC50", "setting": "[35]", "value": 0.125, "unit": "µg/mL"}, {"measurement": "MIC90", "setting": "[35]", "value": 1, "unit": "µg/mL"}]}]}
